Results taken from ChEMBL document CHEMBL4706649, “Design, synthesis and biological evaluation of new benzoxazolone/benzothiazolone derivatives as multi-target agents against Alzheimer's disease” (Eur J Med Chem, 2021).
Calls of active or inactive are those of the source. No cut-off for these calls is given here.

How the values were obtained:
[1] = Antioxidant activity assessed as trolox equivalent of AAPH radical scavenging activity at 10 uM measured every min for 90 mins by ORAC-FL assay; type: functional
How it was run: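 ORAC-FL in 75 mM phosphate buffer pH 7.4. Sample and fluorescein (150 nM final) preincubated 15 min at 37 °C, then AAPH (12 mM final) added. Fluorescence (ex 485/em 535 nm) read each minute for 90 min. Net AUC after blank subtraction, converted to Trolox equivalents from a Trolox curve (0.5–8, final; Trolox = 1). Duplicate wells, three independent assays.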

[2] = target: Acetylcholinesterase (Electrophorus electricus) (UniProt O42275); experiment: Inhibition of electric eel AChE at 100 uM using acetylthiocholine iodide as substrate preincubated for 10 mins followed by substrate addition and measured for 10 mins by Ellman's method relative to control; details: time 20.0 min
How it was run: (§1)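 Ellman single-concentration screen in 50 mM Tris-HCl pH 8.0 with DTNB (6.8 mM stock) and 1% DMSO. Enzyme solution 0.4 U/mL AChE or 0.8 U/mL BChE. Compound and enzyme preincubated 10 min at 25 °C, then ATI (10 mM stock) or BTI (30 mM stock) added. A412 followed for 10 min, blank-subtracted, % inhibition versus no-compound control. Triplicate.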

[3] = target: Cholinesterase (Equus caballus) (UniProt P81908); experiment: Inhibition of equine serum BChE at 100 uM using butyrylthiocholine iodide as substrate preincubated for 10 mins followed by substrate addition and measured for 10 mins by Ellman's method relative to control; details: time 20.0 min; how it was run: as §1
Acetylcholinesterase = Acetylcholinesterase (Electrophorus electricus, UniProt O42275); experiment: Inhibition of electric eel AChE using acetylthiocholine iodide as substrate preincubated for 10 mins followed by substrate addition and measured for 10 mins by Ellman's method
Cholinesterase = Cholinesterase (Equus caballus, UniProt P81908); experiment: Inhibition of equine serum BChE using butyrylthiocholine iodide as substrate preincubated for 10 mins followed by substrate addition and measured for 10 mins by Ellman's method
How it was run: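 BChE (0.8 U/mL solution) preincubated with inhibitor 10 min at 25 °C in Tris-HCl pH 8.0 with DTNB and 1% DMSO, then BTI (30 mM stock) added. A412 read over 10 min, blank-corrected. IC50 from log[inhibitor] versus % inhibition. Triplicate, mean ± SD.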

THP-1 [4] = experiment: Antiinflammatory activity in LPS-induced human THP-1 cells assessed as reduction in IL6 release at 10 uM peincubated for 1 hr followed by LPS stimulation and measured after 24 hrs by EIA; type: functional, cell-based; details: time 25.0 hrs
How it was run: (§2)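 THP-1 cells grown in RPMI 1640 with 10% FCS, penicillin and streptomycin at 37 °C, 5% CO2, then plated overnight at 4×10⁴ cells/well. Test compound added 1 h before 100 ng/ml E. coli O111:B4 LPS; 24 h incubation. Untreated and LPS-only controls. […]; cytokine read by EIA at 450 nm against a standard curve. At least triplicate.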

THP-1 [5] = experiment: Antiinflammatory activity in LPS-induced human THP-1 cells assessed as reduction in nitric oxide release at 10 uM peincubated for 1 hr followed by LPS stimulation and measured after 24 hrs by ELISA; type: functional, cell-based; details: time 25.0 hrs
How it was run: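 THP-1 cells plated overnight at 4×10⁴ cells/well, given test compound 1 h before 100 ng/ml LPS (E. coli O111:B4), then incubated 24 h. Cell-free supernatants stored at −20 °C, then NO measured by ELISA kit (sensitivity 1,12 […]) from a standard curve. Untreated cells as negative control, LPS-only as positive control. At least triplicate.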

THP-1 [6] = experiment: Antiinflammatory activity in LPS-induced human THP-1 cells assessed as reduction in TNFalpha release at 10 uM peincubated for 1 hr followed by LPS stimulation and measured after 24 hrs by EIA; type: functional, cell-based; details: time 25.0 hrs; how it was run: as §2
THP-1 [7] = experiment: Antiinflammatory activity in LPS-induced human THP-1 cells assessed as reduction in IL1beta release at 10 uM peincubated for 1 hr followed by LPS stimulation and measured after 24 hrs by EIA; type: functional, cell-based; details: time 25.0 hrs; how it was run: as §2
[8] = target: Amyloid-beta precursor protein (Homo sapiens) (UniProt P05067); experiment: Inhibition of amyloid beta (1 to 42) (unknown origin) self-induced aggregation at 50 uM by Thioflavin T based fluorometric assay relative to control
How it was run: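 Thioflavin T fluorometric assay of Aβ1-42 self-aggregation, with inhibitor and Aβ42 both at 50 (equimolar). Samples dissolved in DMSO. Result given as % inhibition, mean of two independent experiments each run in triplicate.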

Chain of Cholinesterase (Equus caballus) (P81908 whole entry): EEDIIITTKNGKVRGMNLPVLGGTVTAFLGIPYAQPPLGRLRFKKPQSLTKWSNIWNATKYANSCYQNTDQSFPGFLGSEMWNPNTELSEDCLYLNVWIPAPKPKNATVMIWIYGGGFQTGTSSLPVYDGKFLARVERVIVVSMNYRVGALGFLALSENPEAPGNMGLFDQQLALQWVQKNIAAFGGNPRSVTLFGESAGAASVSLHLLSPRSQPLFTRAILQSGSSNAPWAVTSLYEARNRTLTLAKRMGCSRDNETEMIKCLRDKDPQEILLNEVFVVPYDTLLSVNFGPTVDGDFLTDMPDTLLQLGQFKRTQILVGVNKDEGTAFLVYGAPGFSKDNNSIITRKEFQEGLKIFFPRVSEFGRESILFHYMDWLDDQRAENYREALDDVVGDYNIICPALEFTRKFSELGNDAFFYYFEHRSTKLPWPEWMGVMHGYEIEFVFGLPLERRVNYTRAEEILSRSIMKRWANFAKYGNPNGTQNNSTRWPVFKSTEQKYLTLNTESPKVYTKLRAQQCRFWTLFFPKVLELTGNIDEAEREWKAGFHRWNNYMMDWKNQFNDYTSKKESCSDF
Chain of Cholinesterase (P81908 whole entry): as above
Chain of Acetylcholinesterase (O42275 whole entry): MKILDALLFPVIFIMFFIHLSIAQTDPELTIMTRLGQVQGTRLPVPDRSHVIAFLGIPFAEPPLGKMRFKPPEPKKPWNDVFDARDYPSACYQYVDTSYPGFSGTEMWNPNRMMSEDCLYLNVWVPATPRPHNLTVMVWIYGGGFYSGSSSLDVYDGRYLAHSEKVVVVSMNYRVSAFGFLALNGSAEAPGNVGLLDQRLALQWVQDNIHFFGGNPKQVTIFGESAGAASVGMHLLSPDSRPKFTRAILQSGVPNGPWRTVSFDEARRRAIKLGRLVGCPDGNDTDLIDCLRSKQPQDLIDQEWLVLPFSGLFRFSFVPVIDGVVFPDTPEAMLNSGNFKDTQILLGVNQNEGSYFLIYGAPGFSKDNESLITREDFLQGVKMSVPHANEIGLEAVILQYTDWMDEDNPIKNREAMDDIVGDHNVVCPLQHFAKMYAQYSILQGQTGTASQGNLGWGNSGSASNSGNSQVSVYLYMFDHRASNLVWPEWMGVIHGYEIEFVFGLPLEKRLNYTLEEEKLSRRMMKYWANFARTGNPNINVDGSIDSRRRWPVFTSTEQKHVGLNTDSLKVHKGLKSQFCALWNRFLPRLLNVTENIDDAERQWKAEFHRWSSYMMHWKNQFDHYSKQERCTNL
Chain of Acetylcholinesterase (Electrophorus electricus) (O42275 24-633 limits assumed): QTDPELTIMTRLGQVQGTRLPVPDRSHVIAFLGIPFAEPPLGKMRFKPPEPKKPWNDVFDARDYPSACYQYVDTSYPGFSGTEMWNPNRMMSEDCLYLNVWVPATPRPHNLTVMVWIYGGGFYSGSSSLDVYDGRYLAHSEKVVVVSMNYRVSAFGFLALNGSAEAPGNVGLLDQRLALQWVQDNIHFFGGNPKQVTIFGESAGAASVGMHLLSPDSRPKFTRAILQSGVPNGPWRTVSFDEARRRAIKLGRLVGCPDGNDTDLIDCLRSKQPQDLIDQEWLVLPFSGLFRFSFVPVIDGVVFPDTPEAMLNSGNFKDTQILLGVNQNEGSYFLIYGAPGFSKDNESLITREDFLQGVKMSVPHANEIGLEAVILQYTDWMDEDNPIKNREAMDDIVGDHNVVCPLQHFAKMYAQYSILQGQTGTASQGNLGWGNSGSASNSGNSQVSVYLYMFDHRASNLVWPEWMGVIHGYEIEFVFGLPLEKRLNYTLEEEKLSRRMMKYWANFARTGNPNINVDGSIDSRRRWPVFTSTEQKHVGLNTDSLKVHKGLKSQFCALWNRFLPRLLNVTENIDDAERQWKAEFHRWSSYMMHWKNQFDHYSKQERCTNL
Chain of Amyloid-beta precursor protein (Homo sapiens) (P05067 whole entry): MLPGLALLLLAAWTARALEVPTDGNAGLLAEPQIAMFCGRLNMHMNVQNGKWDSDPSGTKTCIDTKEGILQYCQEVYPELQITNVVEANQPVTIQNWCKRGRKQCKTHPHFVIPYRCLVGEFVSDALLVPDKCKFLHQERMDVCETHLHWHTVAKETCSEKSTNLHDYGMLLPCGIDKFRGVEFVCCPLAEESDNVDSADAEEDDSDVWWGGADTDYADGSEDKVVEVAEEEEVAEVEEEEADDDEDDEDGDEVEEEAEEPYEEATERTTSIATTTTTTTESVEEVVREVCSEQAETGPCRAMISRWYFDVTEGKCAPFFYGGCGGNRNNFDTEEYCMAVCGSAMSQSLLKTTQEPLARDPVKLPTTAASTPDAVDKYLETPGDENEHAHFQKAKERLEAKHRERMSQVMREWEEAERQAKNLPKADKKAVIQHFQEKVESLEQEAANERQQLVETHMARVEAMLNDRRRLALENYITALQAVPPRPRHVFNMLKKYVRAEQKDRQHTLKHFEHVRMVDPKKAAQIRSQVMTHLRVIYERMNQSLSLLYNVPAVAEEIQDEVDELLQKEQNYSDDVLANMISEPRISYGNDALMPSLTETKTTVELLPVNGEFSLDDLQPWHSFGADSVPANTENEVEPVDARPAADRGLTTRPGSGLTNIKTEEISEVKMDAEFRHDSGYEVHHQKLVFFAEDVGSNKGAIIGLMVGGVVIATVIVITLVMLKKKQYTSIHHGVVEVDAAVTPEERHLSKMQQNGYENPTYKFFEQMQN

SMILES	Activity [1] [equiv]	inhibition [2] [%]	inhibition [3] [%]	IC50 (Acetylcholinesterase) [µM]	IC50 (Cholinesterase) [µM]	Activity (THP-1 [4])	Activity (THP-1 [5])	Activity (THP-1 [6])	Activity (THP-1 [7])	inhibition [8] [%]
Cn1c(=O)oc2cc(NC(=O)CCN3CCN(Cc4ccc(Cl)cc4)CC3)ccc21	4.19	40	< 10							
Cn1c(=O)sc2cc(NC(=O)CCN3CCC(Cc4ccccc4)CC3)ccc21	4.01	62	60	31.9	75.4					
Cn1c(=O)sc2cc(NC(=O)CCN3CCN(Cc4ccc(F)cc4)CC3)ccc21	4.1	74	52	7.09	37.6					
Cn1c(=O)sc2cc(NC(=O)CCN3CCN(Cc4ccc(Cl)cc4)CC3)ccc21	4.01	37	< 10							
Cc1ccc(N2CCN(CCC(=O)Nc3ccc4c(c3)oc(=O)n4C)CC2)cc1	4.03	33	< 10							
Cn1c(=O)oc2cc(NC(=O)CCN3CCN(c4ccccc4)CC3)ccc21	4.02	32	< 10							
Cn1c(=O)oc2cc(NC(=O)CCN3CCN(Cc4ccc(F)cc4)CC3)ccc21	3.92	66	21	16.1						
Cc1ccc(N2CCN(CCC(=O)Nc3ccc4c(c3)sc(=O)n4C)CC2)cc1	4.31	35	< 10							
Cn1c(=O)oc2cc(NC(=O)CCN3CCN(c4ccc(F)cc4)CC3)ccc21	3.85	35	< 10							
Cn1c(=O)oc2cc(NC(=O)CCN3CCN(c4ccc(Cl)cc4)CC3)ccc21	3.95	30	< 10							
Cn1c(=O)sc2cc(NC(=O)CCN3CCN(Cc4ccccc4)CC3)ccc21	4.08	92	< 10	2.34		Active	Active	Active	Active	
Cn1c(=O)sc2cc(NC(=O)CCCN3CCN(Cc4ccccc4)CC3)ccc21	3.91	93	< 10	1.96		Active	Active	Active	Active	
COc1ccc(CN2CCN(CCC(=O)Nc3ccc4c(c3)oc(=O)n4C)CC2)cc1	4.2	38	< 10							
CN(CCC(=O)Nc1ccc2c(c1)oc(=O)n2C)Cc1ccccc1	4.3	58	42	52.4						
Cn1c(=O)oc2cc(C(=O)CCN3CCN(Cc4ccccc4)CC3)ccc21	3.03	97	< 10	0.89		Active	Active	Active	Active	
COc1ccc(CN2CCN(CCC(=O)Nc3ccc4c(c3)sc(=O)n4C)CC2)cc1	4.28	39	< 10							
COc1ccc(N2CCN(CCC(=O)Nc3ccc4c(c3)oc(=O)n4C)CC2)cc1	4.28	29	< 10							
Cn1c(=O)sc2cc(C(=O)CCN3CCC(c4ccccc4)CC3)ccc21	3.1	81	79	4.32	14					
Cn1c(=O)oc2cc(NC(=O)CCN3CCN(c4ccc(C(F)(F)F)cc4)CC3)ccc21	3.9	35	< 10							

SMILES	Activity [1] [equiv]	inhibition [2] [%]	inhibition [3] [%]	IC50 (Acetylcholinesterase) [µM]	IC50 (Cholinesterase) [µM]	Activity (THP-1 [4])	Activity (THP-1 [5])	Activity (THP-1 [6])	Activity (THP-1 [7])	inhibition [8] [%]
CN(CCC(=O)Nc1ccc2c(c1)sc(=O)n2C)Cc1ccccc1	3.9	63	70	49.5	42					
Cn1c(=O)sc2cc(NC(=O)CCN3CCN(c4ccccc4)CC3)ccc21	4.24	34	< 10							
Cn1c(=O)sc2cc(NC(=O)CCCN3CCC(c4ccccc4)CC3)ccc21	2.93	32	90		9.65	Active	Active	Active	Active	
Cn1c(=O)oc2cc(NC(=O)CCN3CCN(Cc4ccccc4)CC3)ccc21	3.78	81	30	6.94		Active	Active	Active	Active	
O=C(CCN1CCN(Cc2ccccc2)CC1)Nc1ccc2nc(-c3ccccc3)oc2c1	2.68	< 10	< 10							
Cn1c(=O)sc2cc(NC(=O)CCN3CCN(c4ccc(F)cc4)CC3)ccc21	4.03	37	< 10							
O=S1(=O)OC(c2ccc(O)cc2)(c2ccc(O)cc2)c2ccccc21										32.2
COc1ccc(N2CCN(CCC(=O)Nc3ccc4c(c3)sc(=O)n4C)CC2)cc1	4.55	31	< 10							
Cn1c(=O)sc2cc(NC(=O)CCN3CCN(Cc4ccc(C(F)(F)F)cc4)CC3)ccc21	4.45	35	< 10							
Cn1c(=O)sc2cc(NC(=O)CCN3CCN(c4ccc(Cl)cc4)CC3)ccc21	4.43	32	< 10							
Cn1c(=O)sc2cc(NC(=O)CCCCN3CCN(Cc4ccccc4)CC3)ccc21	2.67	87	< 10	14						
O=C(CCN1CCN(Cc2ccccc2)CC1)Nc1ccc2nc(-c3ccccc3)sc2c1	2.64	< 10	< 10							
Cn1c(=O)oc2cc(NC(=O)CCN3CCC(c4ccccc4)CC3)ccc21	4.09	25	< 10							
Cn1c(=O)oc2cc(NC(=O)CCCCN3CCN(Cc4ccccc4)CC3)ccc21	2.63	82	< 10	30.9						
Cn1c(=O)oc2cc(NC(=O)CCN3CCC(Cc4ccccc4)CC3)ccc21	3.87	64	47	24.6						
Cn1c(=O)oc2cc(NC(=O)CCN3CCN(Cc4ccc(C(F)(F)F)cc4)CC3)ccc21	3.96	35	< 10							
Cn1c(=O)oc2cc(NC(=O)CCCN3CCN(Cc4ccccc4)CC3)ccc21	3.97	94	< 10	6		Active	Active	Active	Active	
Cn1c(=O)sc2cc(NC(=O)CCN3CCN(c4ccc(C(F)(F)F)cc4)CC3)ccc21	4.1	36	< 10							
Cn1c(=O)sc2cc(NC(=O)CCN3CCC(c4ccccc4)CC3)ccc21	4.31	60	81	60.3	11.1					
